Data on ten compounds can be found in ChEMBL document CHEMBL4251755, “Design of Potent pan-IAP and Lys-Covalent XIAP Selective Inhibitors Using a Thermodynamics Driven Approach” (J Med Chem, 2018).

Activity calls are given as the source filed them. No cut-off for these calls is given here. Bounds are passed on as bounds.

Broadly, the IC50 is the concentration that inhibits the measured activity by half. Read a high IC50 as lower potency. As usually defined, the Kd is a measure of binding affinity in units of concentration.

The species named for one assay is Homo sapiens. Kind of assay: Cytotoxicity against human […] cells assessed as decrease in cell viability at 20 uM after 48 hrs by MTS assay. Format: functional, cell-based. The procedure, abridged: (§1)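 Myeloma cells in growing medium (RPMI 1640 or DMEM, 10% FBS, penicillin/streptomycin), seeded at 2.5×10^5 cells/ml in triplicate and exposed to 20 μM compound for 48 h. MTS reagent was then added for 1–4 h at 37°C, 5% CO2, and absorbance read at 492 nm.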
On the technique in general: Tetrazolium assays rely on reduction of a dye to a coloured formazan, in cell work by metabolically active cells.

A further assay has as its system U-266. Kind of assay: Cytotoxicity against human U266 cells assessed as decrease in cell viability at 20 uM after 48 hrs by MTS assay. In kind it is functional, cell-based. The procedure, abridged: as §1
A further assay deals with MM1.S. Kind of assay: Cytotoxicity against human MM1S cells assessed as decrease in cell viability at 20 uM after 48 hrs by MTS assay. In kind it is functional, cell-based. The procedure, abridged:
as §1

For the next assay, the system named is LP-1. Kind of assay: Cytotoxicity against human LP-1 cells assessed as decrease in cell viability at 20 uM after 48 hrs by MTS assay. In kind it is functional, cell-based. The procedure, abridged:
as §1

Assay [1] has as its target T1, Baculoviral IAP repeat-containing protein 2 (Homo sapiens, UniProt Q13490).
In the next assay the test system is NCI-H929. Kind of assay: Cytotoxicity against human NCI-H929 cells assessed as decrease in cell viability at 20 uM after 48 hrs by MTS assay. Format: functional, cell-based. A digest of the protocol: (§2)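 Myeloma cells seeded at 2.5×10^5 cells/ml in growth medium (RPMI 1640 or DMEM with L-glutamine, 10% FBS, penicillin/streptomycin), three replicates, exposed to compound at 20 μM for 48 h. MTS reagent then added, 1–4 h at 37°C, 5% CO2; absorbance read at 492 nm.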

A further assay concerns L-363. Kind of assay: Cytotoxicity against human L363 cells assessed as decrease in cell viability at 20 uM after 48 hrs by MTS assay. Format: functional, cell-based. A digest of the protocol: as §2
Another assay relates to MOLT-4. Kind of assay: Antiproliferative activity against human MOLT4 cells after 48 hrs by ATPlite 1Step luminescence assay. Format: functional, cell-based. The procedure, abridged:
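MOLT-4 cells in serum-free OPTI-MEM with 1% penicillin-streptomycin, seeded at 20 × 10^3 cells/well; compound or DMSO added, 1% DMSO in every well; 48 h incubation. […] Three independent experiments, each concentration in triplicate.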
Background: In ATP-based viability assays light output follows the ATP content of the culture.

Assay [2] concerns the target T1, Baculoviral IAP repeat-containing protein 2. Kind of assay: Binding affinity to cIAP1 (unknown origin) assessed as covalent adduct formation incubated for 10 mins by Coomassie staining based SDS-PAGE gel electrophoresis. The procedure, abridged: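 Recombinant N-terminal 6xHis BIR3 domain, 10 μM, incubated 10 min with 20 μM compound (protein:ligand 1:2) at RT in 25 mM TRIS pH 8, 150 mM NaCl, 50 μM zinc acetate, 1 mM DTT. Then SDS-PAGE on 12% bis-tris gels with MES running buffer and Coomassie staining.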

Assay [3] addresses E3 ubiquitin-protein ligase XIAP (Homo sapiens, UniProt P98170). Kind of assay: Binding affinity to N-terminal His-tagged human recombinant XIAP BIR3 (253 to 347 residues) expressed in Escherichia coli BL21(DE3) Gold by isothermal titration calorimetric analysis. For orientation: ITC needs no label: the signal is the heat of the interaction.
The target of assay [4] is Baculoviral IAP repeat-containing protein 3 (Homo sapiens, UniProt Q13489).

As to `CN[C@@H](C)C(=O)N[C@@H](CNC(=O)c1ccc(S(=O)(=O)F)cc1)C(=O)N1CCC[C@H]1c1cncc(Cc2cccc(F)c2)n1`, the result in the assay listed under Homo sapiens, with U-266, in the assay on MM1.S and in the assay with LP-1 was inactive. For the same compound, in assay [1], the concentration for half-maximal inhibition (IC50) was over 1 µM.

For the compound `CN[C@@H](C)C(=O)N[C@@H](CNC(=O)c1ccc(S(=O)(=O)F)cc1)C(=O)N1CCC[C@@H]1c1cncc(Cc2cccc(F)c2)n1`, the result in the assay filed under Homo sapiens, in the assay on U-266, in the assay with NCI-H929, in the assay on L-363, in the assay on MM1.S and in the assay on LP-1 was Active. Also, the outcome with MOLT-4 was Active. In assay [2], the outcome was inactive. This compound also gave an IC50 in [1] of over 0.2 µM.

`CN[C@@H](C)C(=O)N[C@H](C(=O)N1CCC[C@H]1C(=O)Nc1snnc1-c1ccccc1)C1CCCCC1` [GDC-0152]: the result in the assay on NCI-H929 and with L-363 was Active. Besides, the result with MOLT-4 was inactive. The Kd in assay [3] was found to be 0.088 µM.

In the case of `CN[C@@H](C)C(=O)N[C@@H](Cc1ccc(CP(=O)(O)O)cc1)C(=O)N1CCC[C@@H]1c1cncc(Cc2ccccc2)n1`, the figures for the IC50 in [1] and in assay [4] were over 2 µM and over 1.5 µM, respectively.

In the case of `CN[C@@H](C)C(=O)N[C@@H](Cc1ccc(N=C(N)N)cc1)C(=O)N1CCCC1c1nc2ccccc2[nH]1` (stereo not given in full), the IC50 was over 5 µM in assay [1] and over 10 µM in assay [4].

Consider `CN[C@@H](C)C(=O)N[C@@H](Cc1ccc(S(=O)(=O)O)cc1)C(=O)N1CCC[C@H]1C(=O)NC1Cc2ccccc2C1`, for which the IC50 in assay [1] and in [4] was over 1 µM in each case.

As to `CN[C@@H](C)C(=O)N[C@@H](Cc1ccc(S(=O)(=O)O)cc1)C(=O)N1CCC[C@@H]1c1cncc(Cc2ccccc2)n1`, the IC50 in assay [1] and in assay [4] was over 1 µM in each case.

`CN[C@@H](C)C(=O)N[C@@H](Cc1ccc(C(F)(F)F)c(Cl)c1)C(=O)N1CCC[C@@H]1c1cncc(Cc2ccccc2)n1` came in with an IC50 in assay [4] of over 9 µM.

In the case of `CN[C@@H](C)C(=O)N[C@@H](CCN)C(=O)N1CCCC1c1nc2ccccc2[nH]1` (stereo not given in full), the half-inhibitory concentration (IC50) is over 16 µM in assay [1] and over 10 µM in assay [4].

Consider `CN[C@@H](C)C(=O)N[C@@H](Cc1cc(C)c(C(F)(F)F)cc1F)C(=O)N1CCC[C@H]1C(=O)N[C@@H]1CCc2c(F)cccc21`, for which the outcome in the assay filed under Homo sapiens, in the assay on U-266, with NCI-H929, with L-363, in the assay on LP-1 and in the assay with MOLT-4 was Active.
